# Active and inactive are the calls of the source. The rule behind the calls is not given here.
# Legend:
# [1] = Half life in guinea pig infected with 10^6 CFU Microsporum canis B68128 at 20 mg/kg, po administered 2 hrs before infection for 5 days; type: ADME, organism-based, Cavia porcellus; set-up: dose 20 mg/kg, route oral; settings: in vivo
# [2] = Cytotoxicity against human MRC5 cells; type: cell-based
# Method in brief: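 Human lung fibroblasts (MRC-5SV40) were tested in parallel with the fungal screens. CC50 is the concentration killing 50% of cells, given as the mean ± SD of five independent repeats.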
# [3] = system: Microsporum canis; assay: Antifungal activity against 5 x 10^6 CFU/ml Microsporum canis B68128 by resazurin based fluorimetry assay; type: functional, organism-based
# Method in brief: (§1)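 Isolates were grown on Sabouraud dextrose agar, with stocks of 5×10^6 CFU/ml in RPMI-MOPS plus 10% glycerol kept in liquid nitrogen. Each well held 10^3 CFU in 200 μl RPMI-MOPS with compound dilutions, top concentration 64 μM. After incubation, resazurin was added and fluorescence read (ex 550, em 590 nm). IC50 was relative to untreated controls, as the mean ± SD of five independent repeats.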
# [4] = system: Candida albicans; assay: Antifungal activity against 5 x 10^6 CFU/ml Candida albicans B59163 by resazurin based fluorimetry assay; type: functional, organism-based; method in brief: as §1
# [5] = Tmax in guinea pig infected with 10^6 CFU Microsporum canis B68128 at 20 mg/kg, po administered 2 hrs before infection for 5 days; type: ADME, organism-based, Cavia porcellus; set-up: dose 20 mg/kg, route oral; settings: in vivo
# [6] = system: Trichophyton mentagrophytes; assay: Antifungal activity against 5 x 10^6 CFU/ml Trichophyton mentagrophytes B70554 by resazurin based fluorimetry assay; type: functional, organism-based; method in brief: as §1
# [7] = system: Trichophyton rubrum; assay: Antifungal activity against 5 x 10^6 CFU/ml Trichophyton rubrum J941704 by resazurin based fluorimetry assay; type: functional, organism-based; method in brief: as §1
# [8] = system: Trichophyton rubrum; assay: Antifungal activity against 5 x 10^6 CFU/ml Trichophyton rubrum B68183 by resazurin based fluorimetry assay; type: functional, organism-based; method in brief: as §1
# [9] = system: Pichia kudriavzevii; assay: Antifungal activity against 5 x 10^6 CFU/ml Candida krusei B68404 by resazurin based fluorimetry assay; type: functional, organism-based; method in brief: as §1
# [10] = system: Candida albicans; assay: Antifungal activity against 10^7 CFU/ml Candida albicans B2630 infected in vulvovaginitis rat model assessed as fungal burden at 5 mg/kg, po SID; type: functional, organism-based; set-up: dose 5 mg/kg; settings: Vagina
# Method in brief: (§2)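 Intravaginal infection with 10^7 CFU. Oral dosing once daily in PEG200, starting about 2 h before infection, for 5 days. […] Six rats in two experiments.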
# [11] = system: Candida albicans; assay: Antifungal activity against 10^7 CFU/ml Candida albicans B2630 infected in vulvovaginitis rat model assessed as fungal burden at 10 mg/kg administered tropically twice daily measured after 3 days; type: functional, organism-based; set-up: dose 10 mg/kg; settings: Vagina
# [12] = system: Candida albicans; assay: Antifungal activity against 10^7 CFU/ml Candida albicans B2630 infected in vulvovaginitis rat model assessed as fungal burden at 10 mg/kg, po SID; type: functional, organism-based; set-up: dose 10 mg/kg; settings: Vagina; method in brief: as §2
# [13] = system: Candida albicans; assay: Antifungal activity against 5 x 10^6 CFU/ml Candida albicans B2630 by resazurin based fluorimetry assay; type: functional, organism-based; method in brief: as §1
# [14] = system: Kluyveromyces marxianus; assay: Antifungal activity against 5 x 10^6 CFU/ml Candida kefyr B46120 by resazurin based fluorimetry assay; type: functional, organism-based; method in brief: as §1
# [15] = system: Candida albicans; assay: Antifungal activity against 10^7 CFU/ml Candida albicans B2630 infected in vulvovaginitis rat model assessed as fungal burden at 5 mg/kg administered tropically twice daily measured after 3 days; type: functional, organism-based; set-up: dose 5 mg/kg; settings: Vagina
# [16] = system: Nakaseomyces glabratus; assay: Antifungal activity against 5 x 10^6 CFU/ml Candida glabrata B63155 by resazurin based fluorimetry assay; type: functional, organism-based; method in brief: as §1
# [17] = Cmax in plasma of guinea pig infected with 10^6 CFU Microsporum canis B68128 at 20 mg/kg, po administered 2 hrs before infection for 5 days; type: ADME, organism-based, Cavia porcellus; set-up: dose 20 mg/kg, route oral
# [18] = system: Trichophyton quinckeanum; assay: Antifungal activity against 5 x 10^6 CFU/ml Trichophyton quinckeanum B68683 by resazurin based fluorimetry assay; type: functional, organism-based; method in brief: as §1
# [19] = Tmax in guinea pig infected with 10^6 CFU Microsporum canis B68128 at 40 mg/kg, po administered 2 hrs before infection for 5 days; type: ADME, organism-based, Cavia porcellus; set-up: dose 40 mg/kg, route oral; settings: in vivo
# [20] = Half life in guinea pig infected with 10^6 CFU Microsporum canis B68128 at 40 mg/kg, po administered 2 hrs before infection for 5 days; type: ADME, organism-based, Cavia porcellus; set-up: dose 40 mg/kg, route oral; settings: in vivo
# [21] = Cmax in plasma of guinea pig infected with 10^6 CFU Microsporum canis B68128 at 40 mg/kg, po administered 2 hrs before infection for 5 days; type: ADME, organism-based, Cavia porcellus; set-up: dose 40 mg/kg, route oral
# [22] = Half life in guinea pig infected with 10^6 CFU Microsporum canis B68128 at 10 mg/kg, po administered 2 hrs before infection for 5 days; type: ADME, organism-based, Cavia porcellus; set-up: dose 10 mg/kg, route oral; settings: in vivo
# [23] = Cmax in plasma of guinea pig infected with 10^6 CFU Microsporum canis B68128 at 10 mg/kg, po administered 2 hrs before infection for 5 days; type: ADME, organism-based, Cavia porcellus; set-up: dose 10 mg/kg, route oral
# [24] = Tmax in guinea pig infected with 10^6 CFU Microsporum canis B68128 at 10 mg/kg, po administered 2 hrs before infection for 5 days; type: ADME, organism-based, Cavia porcellus; set-up: dose 10 mg/kg, route oral; settings: in vivo
Structure (SMILES),CC50 [2] [nM],IC50 [3] [nM],IC50 [4] [nM],IC50 [6] [nM],IC50 [7] [nM],IC50 [8] [nM],IC50 [9] [nM],Activity [10],Activity [11],Activity [12],IC50 [13] [nM],IC50 [14] [nM],Activity [15],IC50 [16] [nM],IC50 [18] [nM],further results
CCC(C)n1ncn(-c2ccc(N3CCN(c4ccc(OCC5COC(Cn6cncn6)(c6ccc(Cl)cc6Cl)O5)cc4)CC3)cc2)c1=O (stereo not drawn) [ITRACONAZOLE],49300,2020,1410,370,980,560,4210,Active,Active,Active,1390,400,Active,3740,2930,half-life [1]: 13.9 h; Tmax [5]: 2 h; Cmax [17]: 350 ng/mL
Clc1ccc(COC(Cn2ccnc2)c2ccc(Cl)cc2Cl)c(Cl)c1 (stereo not drawn) [MICONAZOLE],29700,230,300,400,140,330,1400,,Active,,2500,30,Active,120,790,
CC(C)N1CCN(c2ccc(N3CCN(c4ccc(OC[C@H]5OC[C@](Cn6cncn6)(c6ccc(F)cc6F)O5)cc4)CC3)cc2)C1=O [PRAMICONAZOLE],53300,180,40,150,190,350,870,Active,Active,Active,1830,130,Active,650,1340,Tmax [19]: 4 h; half-life [20]: 23 h; Cmax [21]: 180 ng/mL
CN(C/C=C/C#CC(C)(C)C)Cc1cccc2ccccc12 [TERBINAFINE],63000,100,3570,60,30,70,64000,,,,64000,6330,,30700,10,half-life [22]: 6.6 h; Cmax [23]: 60 ng/mL; Tmax [24]: 0.7 h

# Reference: ChEMBL document CHEMBL1671757, “In vitro profiling of pramiconazole and in vivo evaluation in Microsporum canis dermatitis and Candida albicans vaginitis laboratory models” (Antimicrob Agents Chemother, 2010)
